In ChEMBL document CHEMBL1136016, “Synthesis, biological activity, and molecular modeling investigation of new pyrazolo[4,3-e]-1,2,4-triazolo[1,5-c]pyrimidine derivatives as human A(3) adenosine receptor antagonists” (J Med Chem, 2002) one finds Ratio, IC50 and Ki data, which are given here for nine compounds.

Experiment [1] concerns the target Adenosine receptors; A1 & A3 (Homo sapiens) (UniProt P30542+P0DMS8). Briefly: Selectivity ratio (hA1/hA3). The class given is protein assay.
For experiment [2], the target named is Adenosine receptors; A2b & A3 (Homo sapiens) (UniProt P29275+P0DMS8). Briefly: Selectivity ratio (h2B/hA3). The class given is protein assay.
Experiment [3] has as its target T1, Adenosine receptor A3 (Homo sapiens, UniProt P0DMS8).
T1 sequence (P0DMS8 whole entry): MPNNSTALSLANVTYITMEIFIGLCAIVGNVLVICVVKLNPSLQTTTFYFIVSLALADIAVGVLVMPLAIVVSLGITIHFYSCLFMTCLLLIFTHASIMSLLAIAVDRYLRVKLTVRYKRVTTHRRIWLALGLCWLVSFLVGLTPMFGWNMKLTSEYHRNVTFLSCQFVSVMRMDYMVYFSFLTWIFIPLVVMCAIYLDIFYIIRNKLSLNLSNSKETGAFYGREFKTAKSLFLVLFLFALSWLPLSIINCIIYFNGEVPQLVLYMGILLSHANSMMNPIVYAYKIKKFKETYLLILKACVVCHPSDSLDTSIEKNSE
Nature of the experiment: Inhibition of IB-MECA agonist-mediated cAMP production in membranes of CHO cells expressing human Adenosine A3 receptor. The class given is functional, cell-based. In outline:
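Human A3-CHO membranes (in 50 mM Tris HCl, 10 mM MgCl2, 1 mM EDTA, pH 7.4) were preincubated for 10 min at 37 °C with 5 µM GTP, 0.5 mM Ro 20-1724 and 2.0 IU/mL adenosine deaminase. IB-MECA (100 nM) or antagonist was then added with 1 mM ATP and forskolin for 10 min. The reaction was stopped by 2 min boiling. cAMP was measured by [3H]cAMP competitive protein binding using beef adrenal binding protein, 150 min at 4 °C.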
In general terms: Changes in cAMP serve as a functional read-out for many G protein-coupled receptors.

Experiment [4] has as its target T1, Adenosine receptor A3. Nature of the experiment: Displacement of […] from human Adenosine A3 receptor expressed in CHO cells. The experiment is classed as cell-based. In outline: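 Membranes of CHO cells stably expressing human A3 receptor (50 µg protein/assay), incubated in duplicate with 1 nM [3H]MRE3008-F20 in 50 mM Tris HCl, 10 mM MgCl2 (pH 7.4) and six to eight ligand concentrations, 120 min at 4 °C. Nonspecific binding was set with 1 µM MRE3008-F20. Separation was by GF/B filtration and scintillation counting; n = 3-6.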

Experiment [5] addresses T2, Adenosine receptor A2b (Homo sapiens, UniProt P29275).
T2 sequence (P29275 whole entry): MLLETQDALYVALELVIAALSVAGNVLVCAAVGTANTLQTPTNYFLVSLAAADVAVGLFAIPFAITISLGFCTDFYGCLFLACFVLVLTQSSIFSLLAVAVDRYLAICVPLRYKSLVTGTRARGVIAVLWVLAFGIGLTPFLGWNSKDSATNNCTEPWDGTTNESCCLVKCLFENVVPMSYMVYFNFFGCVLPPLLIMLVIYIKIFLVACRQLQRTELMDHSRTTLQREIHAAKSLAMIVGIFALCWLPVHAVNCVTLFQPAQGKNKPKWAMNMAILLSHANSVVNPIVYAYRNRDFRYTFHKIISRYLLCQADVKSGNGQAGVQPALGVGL
Briefly: Displacement of [3H]DPCPX binding at human Adenosine A2B receptor expressed in HEK293 cells. The class given is cell-based. The method, boiled down: (§1)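 Membranes from HEK-293 cells with human recombinant A2B receptor. Incubation 60 min at 25 °C in 50 mM Tris HCl, 10 mM MgCl2, 1 mM EDTA, 0.1 mM benzamidine, pH 7.4, with 2 IU/mL adenosine deaminase and 40 nM [3H]DPCPX. At least six to eight test concentrations. Nonspecific binding defined with NECA. n = 3-6.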

The target in experiment [6] is T3, Adenosine receptor A2a (Homo sapiens, UniProt P29274). Nature of the experiment: Displacement of [3H]SCH-58261 from human Adenosine A2A receptor expressed in CHO cells. The class given is cell-based. The method, boiled down: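 Membranes from CHO cells expressing the human receptor (50 µg protein) with [3H]SCH58261 and six to eight competitor concentrations. Incubated 60 min at 25 °C. Nonspecific binding was set with NECA.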
T3 sequence (P29274 whole entry): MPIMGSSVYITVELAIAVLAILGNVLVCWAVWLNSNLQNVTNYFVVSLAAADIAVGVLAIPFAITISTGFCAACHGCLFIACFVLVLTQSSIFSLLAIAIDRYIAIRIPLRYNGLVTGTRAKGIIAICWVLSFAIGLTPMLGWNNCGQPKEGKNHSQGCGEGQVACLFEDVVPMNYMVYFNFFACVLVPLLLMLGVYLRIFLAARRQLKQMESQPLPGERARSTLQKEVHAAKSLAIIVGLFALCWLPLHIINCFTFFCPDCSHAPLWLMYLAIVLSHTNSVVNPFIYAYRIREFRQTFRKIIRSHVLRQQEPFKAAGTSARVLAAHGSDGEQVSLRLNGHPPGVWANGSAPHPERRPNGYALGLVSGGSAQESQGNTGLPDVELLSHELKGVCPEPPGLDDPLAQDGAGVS
In general terms: Loss of bound radioactivity is the signal in a displacement assay; it reports binding, not function.

Experiment [7] has as its target T4, Adenosine receptor A1 (Homo sapiens, UniProt P30542).
T4 sequence (P30542 whole entry): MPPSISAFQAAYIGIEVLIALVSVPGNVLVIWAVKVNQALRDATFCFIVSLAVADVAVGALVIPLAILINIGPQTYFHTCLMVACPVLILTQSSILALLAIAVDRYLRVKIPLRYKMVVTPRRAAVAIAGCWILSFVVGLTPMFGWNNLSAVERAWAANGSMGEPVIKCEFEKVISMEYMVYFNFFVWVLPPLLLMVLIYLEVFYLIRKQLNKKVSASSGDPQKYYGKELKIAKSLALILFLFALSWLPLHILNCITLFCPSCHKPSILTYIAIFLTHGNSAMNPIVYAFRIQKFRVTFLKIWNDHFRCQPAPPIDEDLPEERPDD
Briefly: Displacement of [3H]DPCPX from human Adenosine A1 receptor expressed in CHO cells. The experiment is classed as cell-based. The method, boiled down:
(§2)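 Human recombinant A1 receptor in CHO cell membranes, resuspended in 50 mM Tris HCl pH 7.4. Displacement run 120 min at 25 °C with 1 nM [3H]DPCPX, 50 µg protein per assay, and at least six to eight test concentrations. Nonspecific binding defined with CHA. Bound and free separated on glass-fiber filters; filter radioactivity counted. n = 3-6.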

Experiment [8] has as its target T1, Adenosine receptor A3. Nature of the experiment: Inhibition of IB-MECA agonist-mediated cAMP production in CHO cell membranes expressing human Adenosine A3 receptor; range 130-279. The experiment is classed as functional, cell-based.
Experiment [9] has as its target T4, Adenosine receptor A1. Nature of the experiment: Displacement of [3H]DPCPX from human Adenosine A1 receptor expressed in CHO cells; range 436-810. The class given is cell-based. In outline:
as §2

The target of experiment [10] is T3, Adenosine receptor A2a. Nature of the experiment: Displacement of [3H]SCH-58261 from human Adenosine A2A receptor expressed in HEK293 cells. The class given is cell-based.
Experiment [11] concerns the target T1, Adenosine receptor A3. Nature of the experiment: Displacement of [3H]MRE3008-F20 from human Adenosine A3 receptor expressed in HEK cells; range 19-34. The class given is cell-based, HEK293.
In experiment [12] the target is T2, Adenosine receptor A2b. Briefly: Displacement of [3H]DPCPX from human Adenosine A2B receptor expressed in HEK293 cells; range 140-186. The class given is cell-based. In outline:
as §1

The target of experiment [13] is T4, Adenosine receptor A1. Nature of the experiment: Displacement of [3H]DPCPX from human Adenosine A1 receptor expressed in CHO cells; range 294-480. The class given is cell-based.
Experiment [14] addresses T1, Adenosine receptor A3. Briefly: biochemical.
Experiment [15] addresses T3, Adenosine receptor A2a. Nature of the experiment: Displacement of [3H]SCH-58261 from human Adenosine A2A receptor expressed in HEK293 cells; range 34-50. The experiment is classed as cell-based.

The structures appear in SMILES notation.

Consider `COc1ccc(NC(=O)Nc2nc3nn(C)cc3c3nc(-c4ccco4)nn23)cc1`, for which the Ratio in experiment [1] stood at 5480; in experiment [2], 1300.

Compound `Cn1cc2c(nc(NC(=O)Nc3ccc([N+](=O)[O-])cc3)n3nc(-c4ccco4)nc23)n1` returned an IC50 on Adenosine receptor A3 [3] of 5.5 nM. The Ratio in [1] stood at 2590; in [2], 419. For the same compound, the inhibition constant Ki on Adenosine receptor A3 [4] came out at 0.43 nM; on Adenosine receptor A2b [5] it was 180 nM; on Adenosine receptor A2a [6], 695 nM; at Adenosine receptor A1 [7] it was 1110 nM.

With `CCn1cc2c(nc(NC(=O)Nc3ccc(OC)cc3)n3nc(-c4ccco4)nc23)n1`, the Ratio turned out to be 1710 in [1] and 408 in [2].

Consider `CCCCn1cc2c(nc(NC(=O)Nc3ccc(OC)cc3)n3nc(-c4ccco4)nc23)n1`, for which the Ratio in experiment [1] was 925; in experiment [2], 946.

On to `CCn1cc2c(nc(NC(=O)Nc3ccc([N+](=O)[O-])cc3)n3nc(-c4ccco4)nc23)n1`, for which the Ratio in [1] was 1740; in experiment [2] it was 348. Also, the Ki came to 0.65 nM at Adenosine receptor A3 [4], 226 nM on Adenosine receptor A2b [5], 614 nM at Adenosine receptor A2a [6] and 1130 nM on Adenosine receptor A1 [7].

`CCCn1cc2c(nc(NC(=O)Nc3ccc([N+](=O)[O-])cc3)n3nc(-c4ccco4)nc23)n1`: the Ratio in experiment [1] worked out at 1500; in [2], 377. Further, the Ki at Adenosine receptor A3 [4] came to 0.81 nM; on Adenosine receptor A2b [5] it was 305 nM; on Adenosine receptor A2a [6], 1110 nM; at Adenosine receptor A1 [7], 1210 nM.

Turning to `Cn1cc2c(nc(NC(=O)Nc3ccc(S(=O)(=O)O)cc3)n3nc(-c4ccco4)nc23)n1`, the Ratio in [1] and in [2] was more than 400 throughout. On Adenosine receptor A3 [8], this compound had a concentration for half-maximal inhibition (IC50) of 190 nM. Also, the Ki on Adenosine receptor A1 [9] was more than 10000 nM; at Adenosine receptor A2b [5] it was more than 10000 nM; on Adenosine receptor A2a [10], 594 nM; on Adenosine receptor A3 [11] it was 25 nM.

With `CCCn1cc2c(nc(NC(=O)Nc3ccc(F)cc3)n3nc(-c4ccco4)nc23)n1`, the Ki at Adenosine receptor A2b [12] was found to be 161 nM; at Adenosine receptor A1 [13] it was 376 nM; at Adenosine receptor A3 [14], 0.29 nM; on Adenosine receptor A2a [15], 42 nM. In addition, the figures for the Ratio in experiment [1] and in [2] were 1300 and 555, respectively.

As to `CCCCn1cc2c(nc(NC(=O)Nc3cccc(Cl)c3)n3nc(-c4ccco4)nc23)n1`, the Ratio in experiment [1] was 408; in experiment [2], 116.

The IC50 is the concentration that inhibits the measured activity by half. Lower therefore signals greater potency in that assay. The term Ki denotes the equilibrium dissociation constant of an inhibitor or competing ligand from its target. High values mean lower affinity, low ones higher affinity.
